What was measured:
Femur [1] = assay: Biodistribution in CD1 mouse flushed femur at 300 kBq, iv after 60 mins by gamma counting; type: ADME, organism-based; conditions: in vivo, 1 h
How it was run: (§1)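 Female CD-1 mice received [18F]1 (300 kBq) i.v.; 3–6 animals per time point anesthetized at 5, 30, 60 or 120 min p.i., blood and urine collected, animals euthanized by cervical dislocation, organs dissected and weighed. Radioactivity counted in a calibrated gamma counter; % ID/g = tissue counts / initial dose counts / tissue weight; means with SD.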

Mus musculus [2] = assay: Biodistribution in CD1 mouse fat at 300 kBq, iv after 60 mins by gamma counting; type: ADME, organism-based, Adipose tissue; conditions: in vivo, 1 h; how it was run: as §1
Blood [3] = assay: Biodistribution in CD1 mouse blood at 300 kBq, iv after 120 mins by gamma counting; type: ADME, organism-based; conditions: in vivo, 2 h; how it was run: as §1
Kidney [4] = assay: Biodistribution in CD1 mouse kidney at 300 kBq, iv after 120 mins by gamma counting; type: ADME, organism-based; conditions: in vivo, 2 h
How it was run: (§2)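 Female CD-1 mice received the 18F tracer iv at 300 kBq in 0.9% NaCl containing 5% ethanol; 3–6 animals per time point (5, 30, 60, 120 min p.i.). Animals anaesthetized, blood and urine collected, killed by cervical luxation, organs dissected and weighed, counted in calibrated gamma counter. %ID/g = tissue counts / initial dose counts / tissue weight; mean with SD.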

[5] = Biodistribution in CD1 mouse urine at 300 kBq, iv after 120 mins by gamma counting; type: ADME, organism-based; conditions: in vivo, 2 h
How it was run: (§3)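 Female CD-1 mice received 300 kBq of the radiotracer i.v.; 3–6 animals per time point were anaesthetised at 5, 30, 60 or 120 min p.i. Blood and urine were collected, animals were killed by cervical dislocation, and organs were dissected and weighed. Activity was counted in a calibrated gamma counter and expressed as % injected dose per g wet tissue, mean with SD.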

Spleen [6] = assay: Biodistribution in CD1 mouse spleen at 300 kBq, iv after 120 mins by gamma counting; type: ADME, organism-based; conditions: in vivo, 2 h; how it was run: as §2
Mus musculus [7] = assay: Biodistribution in CD1 mouse thymus at 300 kBq, iv after 120 mins by gamma counting; type: ADME, organism-based; conditions: in vivo, 2 h; how it was run: as §2
Mus musculus [8] = assay: Biodistribution in CD1 mouse adrenals at 300 kBq, iv after 120 mins by gamma counting; type: ADME, organism-based, Adrenal gland; conditions: in vivo, 2 h; how it was run: as §1
Mus musculus [9] = assay: Biodistribution in CD1 mouse gonads at 300 kBq, iv after 120 mins by gamma counting; type: ADME, organism-based, Gonad; conditions: in vivo, 2 h; how it was run: as §1
Femur [10] = assay: Biodistribution in CD1 mouse femur at 300 kBq, iv after 120 mins by gamma counting; type: ADME, organism-based; conditions: in vivo, 2 h; how it was run: as §1
Mus musculus [11] = assay: Biodistribution in CD1 mouse fat at 300 kBq, iv after 120 mins by gamma counting; type: ADME, organism-based, Adipose tissue; conditions: in vivo, 2 h; how it was run: as §1
[12] = Chemical stability of the compound in 0.01 M Tris-HCl at pH 7.4 assessed as compound remaining after 2 hrs by radio-HPLC/TLC analysis; type: physicochemical; conditions: read-out: Stability
How it was run: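 Radiotracer incubated 120 min at 40 °C in 0.9% NaCl (pH 7.2), phosphate-saline (0.1 M sodium phosphate, 0.15 M NaCl, pH 7.2) or 0.01 M TRIS–HCl (pH 7.4 at 21 °C). Aliquots were taken at set times and analysed by radio-TLC on silica and by gradient radio-HPLC on RP-18 (MeCN/20 mM ammonium acetate, 254 nm), giving % unchanged tracer; n = 2.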

[13] = Octanol-phosphate buffer partition coefficient, log D of the compound at pH 7.2 by shake-flask method; type: physicochemical
How it was run: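 Shake-flask distribution of the radioligand between n-octanol and aqueous buffer at pH 7.2, either phosphate buffer or phosphate-saline; n = 3.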

[14] = Metabolic stability in CD1 mouse brain homogenates assessed as compound remaining at 191 MBq, iv after 30 mins by radio-HPLC/TLC analysis; type: ADME, organism-based; conditions: brain homogenate, read-out: Stability
How it was run: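 Female CD-1 mice were injected with the radiotracer via the tail vein and killed at 30 or 60 min p.i. Whole brains (n = 2 per time) were homogenised in 50 mM TRIS–HCl pH 7.4 at 4 °C and extracted twice with ice-cold acetonitrile. Concentrated extracts were analysed by radio-HPLC and radio-TLC to give % parent versus radiometabolites.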

Mus musculus [15] = assay: Biodistribution in CD1 mouse anterior olfactory bulb in brain saggital section at 24 MBq, iv at 45 mins by autoradiography; type: ADME, organism-based; conditions: in vivo, 0.75 h
How it was run: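 Female CD-1 mouse given [18F]1 (24 MBq) i.v. and sacrificed at 45 min. Brain hemispheres frozen in isopentane (−35 °C), cut into 12 µm sagittal cryosections, thaw-mounted, air-dried and exposed to 18F-sensitive storage phosphor screens. Anterior olfactory bulb served as nontarget region for target-to-nontarget ratios.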

Stomach [16] = assay: Biodistribution in CD1 mouse stomach at 300 kBq, iv after 5 mins by gamma counting; type: ADME, organism-based; conditions: in vivo; how it was run: as §2
Mus musculus [17] = assay: Biodistribution in CD1 mouse large intestine at 300 kBq, iv after 5 mins by gamma counting; type: ADME, organism-based; conditions: in vivo; how it was run: as §2
Liver [18] = assay: Biodistribution in CD1 mouse liver at 300 kBq, iv after 5 mins by gamma counting; type: ADME, organism-based; conditions: in vivo; how it was run: as §2
Kidney [19] = assay: Biodistribution in CD1 mouse kidney at 300 kBq, iv after 5 mins by gamma counting; type: ADME, organism-based; conditions: in vivo; how it was run: as §2
[20] = Biodistribution in CD1 mouse urine at 300 kBq, iv after 5 mins by gamma counting; type: ADME, organism-based; conditions: in vivo; how it was run: as §3
Spleen [21] = assay: Biodistribution in CD1 mouse spleen at 300 kBq, iv after 5 mins by gamma counting; type: ADME, organism-based; conditions: in vivo; how it was run: as §2
Mus musculus [22] = assay: Biodistribution in CD1 mouse thymus at 300 kBq, iv after 5 mins by gamma counting; type: ADME, organism-based; conditions: in vivo; how it was run: as §2
Pancreas = assay: Biodistribution in CD1 mouse pancreas at 300 kBq, iv after 5 mins by gamma counting; type: ADME, organism-based; conditions: in vivo; how it was run: as §2
Mus musculus [23] = assay: Biodistribution in CD1 mouse eye at 300 kBq, iv after 5 mins by gamma counting; type: ADME, organism-based; conditions: in vivo; how it was run: as §1
Lung [24] = assay: Biodistribution in CD1 mouse lung at 300 kBq, iv after 30 mins by gamma counting; type: ADME, organism-based; conditions: in vivo, 0.5 h; how it was run: as §2
Liver [25] = assay: Biodistribution in CD1 mouse liver at 300 kBq, iv after 30 mins by gamma counting; type: ADME, organism-based; conditions: in vivo, 0.5 h; how it was run: as §2
Urinary bladder = assay: Biodistribution in CD1 mouse bladder at 300 kBq, iv after 30 mins by gamma counting; type: ADME, organism-based; conditions: in vivo, 0.5 h; how it was run: as §1
Femur [26] = assay: Biodistribution in CD1 mouse flushed femur at 300 kBq, iv after 30 mins by gamma counting; type: ADME, organism-based; conditions: in vivo, 0.5 h; how it was run: as §1
Mus musculus [27] = assay: Biodistribution in CD1 mouse fat at 300 kBq, iv after 30 mins by gamma counting; type: ADME, organism-based, Adipose tissue; conditions: in vivo, 0.5 h; how it was run: as §1
Blood [28] = assay: Biodistribution in CD1 mouse blood at 300 kBq, iv after 60 mins by gamma counting; type: ADME, organism-based; conditions: in vivo, 1 h; how it was run: as §1
Lung [29] = assay: Biodistribution in CD1 mouse lung at 300 kBq, iv after 60 mins by gamma counting; type: ADME, organism-based; conditions: in vivo, 1 h; how it was run: as §2
Stomach [30] = assay: Biodistribution in CD1 mouse stomach at 300 kBq, iv after 60 mins by gamma counting; type: ADME, organism-based; conditions: in vivo, 1 h; how it was run: as §2
[31] = Biodistribution in CD1 mouse urine at 300 kBq, iv after 60 mins by gamma counting; type: ADME, organism-based; conditions: in vivo, 1 h; how it was run: as §3
Spleen [32] = assay: Biodistribution in CD1 mouse spleen at 300 kBq, iv after 60 mins by gamma counting; type: ADME, organism-based; conditions: in vivo, 1 h; how it was run: as §2
Mus musculus [33] = assay: Biodistribution in CD1 mouse adrenals at 300 kBq, iv after 60 mins by gamma counting; type: ADME, organism-based, Adrenal gland; conditions: in vivo, 1 h; how it was run: as §1

[18F]CC1OC2(CCN(Cc3ccccc3)CC2)c2ccccc21 (stereo not given)
Drug uptake (Femur [1]): 1.18 % ID/g | Drug uptake (Mus musculus [2]): 2.02 % ID/g | Drug uptake (Blood [3]): 0.15 % ID/g | Drug uptake (Kidney [4]): 5.6 % ID/g | Drug uptake [5]: 56.46 % ID/g | Drug uptake (Spleen [6]): 4.84 % ID/g | Drug uptake (Mus musculus [7]): 2.52 % ID/g | Drug uptake (Mus musculus [8]): 6.6 % ID/g | Drug uptake (Mus musculus [9]): 3.55 % ID/g | Drug uptake (Femur [10]): 1.92 % ID/g | Drug uptake (Mus musculus [11]): 2.08 % ID/g | remaining at 2 h [12]: 100% | logD [13]: 2.45 | remaining at 0.5 h [14]: 90% | Drug uptake (Mus musculus [15]): Active | Drug uptake (Stomach [16]): 2.62 % ID/g | Drug uptake (Mus musculus [17]): 0.91 % ID/g | Drug uptake (Liver [18]): 5.31 % ID/g | Drug uptake (Kidney [19]): 14.93 % ID/g | Drug uptake [20]: 3.99 % ID/g | Drug uptake (Spleen [21]): 6.23 % ID/g | Drug uptake (Mus musculus [22]): 3.61 % ID/g | Drug uptake (Pancreas): 11.22 % ID/g | Drug uptake (Mus musculus [23]): 1.89 % ID/g | Drug uptake (Lung [24]): 8.3 % ID/g | Drug uptake (Liver [25]): 6.68 % ID/g | Drug uptake (Urinary bladder): 3.86 % ID/g | Drug uptake (Femur [26]): 1.42 % ID/g | Drug uptake (Mus musculus [27]): 1.82 % ID/g | Drug uptake (Blood [28]): 0.16 % ID/g | Drug uptake (Lung [29]): 8.32 % ID/g | Drug uptake (Stomach [30]): 1.77 % ID/g | Drug uptake [31]: 45.5 % ID/g | Drug uptake (Spleen [32]): 5.3 % ID/g | Drug uptake (Mus musculus [33]): 7.48 % ID/g

From ChEMBL document CHEMBL1938297, “Synthesis, radiofluorination and pharmacological evaluation of a fluoromethyl spirocyclic PET tracer for central σ1 receptors and comparison with fluoroalkyl homologs” (Bioorg Med Chem, 2012)
